From ChEMBL document CHEMBL1121524, “Studies of hypolipidemic agents. 1. Synthesis and hypolipidemic activities of alkoxycinnamic acid derivatives” (1980)

Legend:
Format in all cases: functional
[1] = species: Rattus norvegicus; experiment: Hypolipidemic activity, expressed as percent decrease in serum cholesterol in rat, at dosage of 100 mg for 7 days by Zak et al method
How it was run: (§1)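 Male Sprague-Dawley rats, 4 weeks old, kept on CE-2 chow for at least 1 week, then grouped (generally five per group). Compound was mixed into CE-2 powder and fed ad libitum for the stated period; controls received plain CE-2 powder. Diet level is given as mg/100 g (mg%), about equal to mg/kg/day. Total serum cholesterol was measured by the Zak et al. method and reported as percent depression versus control group mean. Significance was p < 0.05.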

[2] = test system: Rattus norvegicus; experiment: In vivo hypolipidemic activity, expressed as percent decrease in Triglyceride in rat, at dosage of 100 mg for 7 days.
How it was run: as §1, with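 “triglyceride” for “cholesterol”, “Ryan and Rasho” for “Zak et al.”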

[3] = species: Rattus norvegicus; experiment: Tested for the hypolipidemic activity, expressed as percent decrease in serum cholesterol in rat, at dosage of 50 mg for 7 days; how it was run: as §1
[4] = species: Rattus norvegicus; experiment: Hypolipidemic activity expressed as percentage decrease in triglyceride in rat, at dosage of 50 mg for 7 days
How it was run: as §1, with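 “triglyceride” for “cholesterol”, “Ryan and Rasho” for “Zak et al.”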

Compound	Decrease [1]	Decrease [2]	Decrease [3]	Decrease [4]
CCCCCCCCOc1ccc(/C=C/C(=O)OCCCl)cc1	5%	–	–	–
CCCCOc1ccc(/C=C/C(=O)OCCBr)cc1	9%	26%	–	–
C=C(C)C(=O)OCCOC(=O)/C=C(\C)c1ccc(OCCCCCCCCCCCCCCCC)cc1	11%	12%	–	–
C=CCOc1ccc(/C=C/C(=O)OCCCl)cc1	-9%	26%	–	–
C=C(C)C(=O)OCCOC(=O)/C=C/c1ccc(OCCCCCCCC)cc1	16%	-11%	–	–
CCCCOc1ccc(/C=C/C(=O)OCCO)cc1	9%	26%	–	–
O=C(/C=C/c1ccc(OCc2ccccc2)cc1)OCCCl	-3%	–	–	–
CCCCCCCCCCCCCCCCOc1ccc(/C=C/C(=O)OCCS(=O)(=O)[O-])cc1.[Na+]	17%	47%	–	–
C=COC(=O)/C=C/c1ccc(OCCCCCCCC)cc1	-6%	–	–	–
CCCCCCCCCCCCCCCCCCOc1ccc(/C=C/C(=O)OCCCCl)cc1	–	–	9%	3%
COc1ccc(/C=C/C(=O)OCCCl)cc1	0%	–	–	–
CCCCCCCCCCCCCCOc1ccc(/C=C(\C)C(=O)OCC(O)COC(=O)/C(C)=C/c2ccc(OCCCCCCCCCCCCCC)cc2)cc1 (centres undefined)	–	–	6%	6%
CCCCCCCCCCCCOc1ccc(/C=C(\C)C(=O)OCC2COC(C)(C)O2)cc1 (centres undefined)	–	–	16%	41%
CCCCCCCCCCCCCCCCCCOc1ccc(/C=C(\C)C(=O)OCCCCl)cc1	–	–	0%	11%
CCCCCCCCCCOc1ccc(/C=C/C(=O)OCC(O)CO)cc1 (centres undefined)	–	–	-3%	14%
CCCCCCCCCCOc1ccc(/C=C(\C)C(=O)OCC(O)CO)cc1 (centres undefined)	–	–	10%	52%

Compound	Decrease [1]	Decrease [2]	Decrease [3]	Decrease [4]
CCCCCCCCCCCCCCOc1ccc(/C=C(\C)C(=O)OCC(O)COC(=O)c2cccnc2)cc1 (centres undefined)	–	–	4%	33%
C=CC(=O)OCCOC(=O)/C=C/c1ccc(OCCCCCCCCCCCCCCCC)cc1	6%	–	–	–
CCCCCCCCOc1ccc(/C=C/C(=O)OCCOC(=O)/C=C/c2ccc(OCCCCCCCC)cc2)cc1	–	–	4%	9%
CCCCCCCCCCCCCCCCOc1ccc(/C=C(\C)C(=O)OCC2COC(C)(C)O2)cc1 (centres undefined)	–	–	1%	3%
CCCCCCCCCCCCCCOc1ccc(/C=C/C(=O)O)cc1	–	–	7%	0%
CCCCOc1ccc(/C=C/C(=O)OCCS(=O)(=O)[O-])cc1.[Na+]	-1%	9%	–	–
C=C(C)C(=O)OCCOC(=O)/C=C/c1ccc(OCc2ccccc2)cc1	13%	33%	–	–
CCCCCCCCOc1ccc(/C=C(\C)C(=O)OCC(O)CO)cc1 (centres undefined)	–	–	8%	21%
CCCCCCCCCCCCCCOc1ccc(/C=C(\C)C(=O)OCC(COC(=O)c2cccnc2)OC(=O)c2cccnc2)cc1 (centres undefined)	–	–	7%	17%
CCCCCCCCCCCCCCOc1ccc(/C=C(\C)C(=O)OCC(COC(C)=O)OC(C)=O)cc1 (centres undefined)	–	–	4%	41%
CCCCCCCCCCOc1ccc(/C=C/C(=O)O)cc1	–	–	9%	18%
CCCCCCCCCCCCCCOc1ccc(/C=C(\C)C(=O)OC)cc1	–	–	10%	44%
C=C(C)C(=O)OCCOC(=O)/C=C/c1ccc(OCCCCCCCCCCCC)cc1	–	–	13%	34%
CCCCCCCCCCCCCCCCOc1ccc(/C=C(\C)C(=O)OCC(COC(=O)/C(C)=C/c2ccc(OCCCCCCCCCCCCCCCC)cc2)OC(=O)/C(C)=C/c2ccc(OCCCCCCCCCCCCCCCC)cc2)cc1 (centres undefined)	–	–	0%	9%
CCCCCCCCCCCCCCOc1ccc(/C=C(\C)C(=O)OC(CO)CO)cc1	–	–	9%	38%
CCCCCCCCCCCCCCOc1ccc(/C=C(\C)C(=O)OCCN(C)C)cc1.Cl	–	–	8%	35%
